Source: ChEMBL document CHEMBL1629439, “High-throughput identification of antibacterials against methicillin-resistant Staphylococcus aureus (MRSA) and the transglycosylase” (Bioorg Med Chem, 2010)
≈ marks a conversion by molar mass, not a printed value.

Legend:
[1] = system: Pseudomonas aeruginosa; experiment: Antimicrobial activity against Pseudomonas aeruginosa ATCC 25619 after 18 to 24 hrs by alamar blue assay; assay type: functional; conditions: Pseudomonas aeruginosa, ATCC 25619; read-out: MIC
Method in brief: (§1)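 Broth microdilution per NCCLS in Mueller-Hinton broth, 8-point twofold dilutions, 384-well format. Exponential-phase cells at 5 × 10^5 cells/ml incubated with compound 18–24 h at 37 °C, then 20% Alamar blue added and fluorescence read. MIC90 taken as the lowest concentration preventing at least 90% bacterial growth.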

[2] = system: Escherichia coli; experiment: Antimicrobial activity against Escherichia coli ATCC […] after 18 to 24 hrs by alamar blue assay; assay type: functional; conditions: Escherichia coli; read-out: MIC; method in brief: as §1
[3] = system: Serratia marcescens; experiment: Antimicrobial activity against Serratia marcescens ATCC 14756 after 18 to 24 hrs by alamar blue assay; assay type: functional; conditions: Serratia marcescens, ATCC 14756; read-out: MIC; method in brief: as §1
[4] = system: Staphylococcus aureus; experiment: Antimicrobial activity against methicillin-resistant Staphylococcus aureus isolate NTUH4722 after 18 to 24 hrs by alamar blue assay; assay type: functional
Method in brief: (§2)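 Broth microdilution per NCCLS standard, Mueller-Hinton broth, 8-point twofold dilutions; exponentially growing cells at 5 10^5 cells/ml with compound, 18–24 h at 37 C; 20% Alamar blue added, fluorescence read; MIC90 taken as lowest concentration preventing at least 90% growth.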

[5] = system: Acinetobacter baumannii; experiment: Antimicrobial activity against Acinetobacter baumannii ATCC 49139 after 18 to 24 hrs by alamar blue assay; assay type: functional; conditions: Acinetobacter baumannii, ATCC 49139; read-out: MIC; method in brief: as §1
[6] = system: Bacillus subtilis; experiment: Antimicrobial activity against Bacillus subtilis ATCC 23857 after 18 to 24 hrs by alamar blue assay; assay type: functional; method in brief: as §1
[7] = system: Staphylococcus aureus; experiment: Antimicrobial activity against oxacillin- and methicillin-resistant Staphylococcus aureus isolate Sa-OXA-R2 after 18 to 24 hrs by alamar blue assay; assay type: functional; method in brief: as §2
[8] = system: Staphylococcus aureus; experiment: Antimicrobial activity against methicillin-resistant Staphylococcus aureus ATCC 33592 after 18 to 24 hrs by alamar blue assay; assay type: functional; conditions: Staphylococcus aureus, ATCC 33592; read-out: MIC; method in brief: as §2
[9] = system: Stenotrophomonas maltophilia; experiment: Antimicrobial activity against Stenotrophomonas maltophilia ATCC 13637 after 18 to 24 hrs by alamar blue assay; assay type: functional; conditions: Stenotrophomonas maltophilia, ATCC 13637; read-out: MIC; method in brief: as §1
[10] = system: Mycolicibacterium smegmatis; experiment: Antimicrobial activity against Mycobacterium smegmatis BCRC 11565 after 18 to 24 hrs by alamar blue assay; assay type: functional; conditions: Mycolicibacterium smegmatis, BCRC 11565; read-out: MIC; method in brief: as §1
[11] = system: Staphylococcus aureus; experiment: Antimicrobial activity against Staphylococcus aureus ATCC 29213 after 18 to 24 hrs by alamar blue assay
[12] = Inhibition of transglycosylase assessed as inhibition of NBD- labelled lipid II polymerization
Method in brief: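 100 µM NBD-labelled lipid II incubated 30 min with full-length PBP (EC, SA or Mtb) and 10 ng/µl N-acetylmuramidase in 50 mM Tris-HCl pH 8.0, 10 mM MgCl2, 0.1% Triton X-100, 10% DMSO, 15% MeOH. Supernatant run on anion-exchange HPLC with 20 mM–0.5 M ammonium acetate gradient. Inhibition calculated from substrate peak-area percentage. IC50 determined. S. aureus strains share one SA enzyme.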

SMILES | MIC [1] [µg/mL] | MIC [2] [µg/mL] | MIC [3] [µg/mL] | MIC [4] [µg/mL] | MIC [5] [µg/mL] | MIC [6] [µg/mL] | MIC [7] [µg/mL] | MIC [8] [µg/mL] | MIC [9] [µg/mL] | MIC [10] [µg/mL] | MIC [11] [µg/mL] | IC90 [12] [µM]
O=C(c1ccc(Cl)cc1)c1ccc(NC(=O)c2cc(Br)cc(Br)c2O)cc1Cl | 16 (≈ 29.4 µM) | 8 (≈ 14.7 µM) | 16 (≈ 29.4 µM) | ≤ 0.03 | 16 (≈ 29.4 µM) | < 0.03 | ≤ 0.03 | 4 (≈ 7.35 µM) | 16 (≈ 29.4 µM) | 0.5 (≈ 0.919 µM) | ≤ 2 | 100
O=C(c1ccc(Cl)cc1)c1cc(NC(=O)c2cc(Br)cc(Br)c2O)ccc1Br | 16 (≈ 27.2 µM) | 8 (≈ 13.6 µM) | 16 (≈ 27.2 µM) | ≤ 0.03 | 16 (≈ 27.2 µM) | < 0.03 | ≤ 0.03 | ≤ 2 | 16 (≈ 27.2 µM) | 0.5 (≈ 0.85 µM) | ≤ 2 | 100
O=C(Nc1ccc(Oc2cc3ccccc3cc2Cl)c(Cl)c1)c1cc(Br)cc(Br)c1O | 16 (≈ 27.5 µM) | 8 (≈ 13.7 µM) | 16 (≈ 27.5 µM) | ≤ 0.03 | 16 (≈ 27.5 µM) | < 0.03 | ≤ 0.03 | 4 (≈ 6.87 µM) | 16 (≈ 27.5 µM) | 0.5 (≈ 0.859 µM) | 4 (≈ 6.87 µM) | 100
Cc1ccc(C(=O)c2cc(Cl)cc(NC(=O)c3cc(Br)cc(Br)c3O)c2Cl)cc1 | 16 (≈ 28.7 µM) | 8 (≈ 14.3 µM) | 16 (≈ 28.7 µM) | > 4 | 16 (≈ 28.7 µM) | < 0.03 | > 4 | > 4 | 16 (≈ 28.7 µM) | 0.5 (≈ 0.896 µM) | > 4 | 100
O=C(Nc1ccc(Oc2ccc3ccccc3c2Cl)c(Cl)c1)c1cc(Cl)cc(Br)c1O | 16 (≈ 29.8 µM) | 8 (≈ 14.9 µM) | 16 (≈ 29.8 µM) | ≤ 0.03 | 16 (≈ 29.8 µM) | < 0.03 | ≤ 0.03 | ≤ 2 | 16 (≈ 29.8 µM) | 0.5 (≈ 0.93 µM) | ≤ 2 | 100
O=C(c1ccc(Cl)cc1)c1cc(NC(=O)c2cc(I)cc(I)c2O)ccc1Cl | 16 (≈ 25.1 µM) | 8 (≈ 12.5 µM) | 16 (≈ 25.1 µM) | ≤ 0.03 | 16 (≈ 25.1 µM) | < 0.03 | ≤ 0.03 | 4 (≈ 6.27 µM) | 16 (≈ 25.1 µM) | 0.5 (≈ 0.784 µM) | ≤ 2 | 100
O=C(Nc1ccc(Oc2ccc3ccccc3c2Cl)c(Cl)c1)c1cc(Br)cc(Br)c1O | 16 (≈ 27.5 µM) | 8 (≈ 13.7 µM) | 16 (≈ 27.5 µM) | ≤ 0.03 | 16 (≈ 27.5 µM) | < 0.03 | ≤ 0.03 | ≤ 2 | 16 (≈ 27.5 µM) | 0.5 (≈ 0.859 µM) | ≤ 2 | 100
Cc1ccc(C)c(C(=O)c2cc(NC(=O)c3cc(Br)cc(Br)c3O)ccc2Oc2ccc(Cl)cc2)c1 | 16 (≈ 25.4 µM) | 8 (≈ 12.7 µM) | 16 (≈ 25.4 µM) | ≤ 0.03 | 16 (≈ 25.4 µM) | < 0.03 | ≤ 0.03 | 32 (≈ 50.8 µM) | 16 (≈ 25.4 µM) | 0.5 (≈ 0.794 µM) | 8 (≈ 12.7 µM) | > 100
O=C(Nc1ccc(Sc2nc3ccccc3s2)c(Cl)c1)c1cc(Cl)cc(Cl)c1O | 16 (≈ 33.2 µM) | 8 (≈ 16.6 µM) | 16 (≈ 33.2 µM) | ≤ 0.03 | 16 (≈ 33.2 µM) | < 0.03 | ≤ 0.03 | 4 (≈ 8.3 µM) | 16 (≈ 33.2 µM) | 0.5 (≈ 1.04 µM) | 8 (≈ 16.6 µM) | > 100
O=C(Nc1ccc(Sc2nc3ccccc3s2)c(Cl)c1)c1cc(Br)cc(Br)c1O | 16 (≈ 28 µM) | 8 (≈ 14 µM) | 16 (≈ 28 µM) | ≤ 0.03 | 16 (≈ 28 µM) | < 0.03 | ≤ 0.03 | ≤ 2 | 16 (≈ 28 µM) | 0.5 (≈ 0.876 µM) | 4 (≈ 7.01 µM) | 100
Cc1ccc(C(C)C)cc1Oc1ccc(Cl)cc1NC(=O)c1cc(Cl)cc(Br)c1O | 16 (≈ 31.4 µM) | 8 (≈ 15.7 µM) | 16 (≈ 31.4 µM) | ≤ 0.03 | 16 (≈ 31.4 µM) | < 0.03 | ≤ 0.03 | 0.5 (≈ 0.982 µM) | 16 (≈ 31.4 µM) | 0.5 (≈ 0.982 µM) | 1 (≈ 1.96 µM) | 50
O=C(Nc1ccc(Oc2ccc(Cl)c3cccnc23)c(Cl)c1)c1cc(Br)cc(Br)c1O | 16 (≈ 27.4 µM) | 8 (≈ 13.7 µM) | 16 (≈ 27.4 µM) | ≤ 0.03 | 16 (≈ 27.4 µM) | < 0.03 | ≤ 0.03 | 32 (≈ 54.9 µM) | 16 (≈ 27.4 µM) | 0.5 (≈ 0.858 µM) | 16 (≈ 27.4 µM) | 100
Cc1ccc(C(C)C)cc1Oc1ccc(Cl)cc1NC(=O)c1cc(Cl)ccc1O | 16 (≈ 37.2 µM) | 8 (≈ 18.6 µM) | 16 (≈ 37.2 µM) | ≤ 0.03 | 16 (≈ 37.2 µM) | < 0.03 | ≤ 0.03 | 0.5 (≈ 1.16 µM) | 16 (≈ 37.2 µM) | 0.5 (≈ 1.16 µM) | 0.5 (≈ 1.16 µM) | 100
O=C(Nc1cc(Cl)ccc1Oc1ccc(Cl)c2ccccc12)c1cc(Cl)cc(Br)c1O | 16 (≈ 29.8 µM) | 8 (≈ 14.9 µM) | 16 (≈ 29.8 µM) | ≤ 0.03 | 16 (≈ 29.8 µM) | < 0.03 | ≤ 0.03 | 16 (≈ 29.8 µM) | 16 (≈ 29.8 µM) | 0.5 (≈ 0.93 µM) | 8 (≈ 14.9 µM) | 100
Cc1ccc(C(C)C)c(Oc2ccc(Cl)cc2NC(=O)c2cc(Cl)cc(Cl)c2O)c1 | 16 (≈ 34.4 µM) | 8 (≈ 17.2 µM) | 16 (≈ 34.4 µM) | ≤ 0.03 | 16 (≈ 34.4 µM) | < 0.03 | ≤ 0.03 | 0.25 (≈ 0.538 µM) | 16 (≈ 34.4 µM) | 0.5 (≈ 1.08 µM) | 1 (≈ 2.15 µM) | 50
Cc1c(CC(=O)N[C@@H](C(=O)O)c2ccccc2)c(=O)oc2c(C)c3occ(-c4ccc(Cl)cc4)c3cc12 | > 256 | > 256 | > 256 | 2.5 (≈ 4.85 µM) | > 256 | > 64 | 2.5 (≈ 4.85 µM) | 2.5 (≈ 4.85 µM) | > 256 | 1 (≈ 1.94 µM) | 2.5 (≈ 4.85 µM) | 
Cc1ccc(NS(=O)(=O)c2ccc3c(c2)NC(=O)C(C)S3)c(C)c1 (stereo not drawn) | > 256 | > 256 | > 256 | 4 (≈ 11 µM) | > 256 | < 0.03 | > 64 | 32 (≈ 88.3 µM) | > 256 | > 64 | 2 (≈ 5.52 µM) | 
NC(=O)c1oc2ccccc2c1NC(=O)c1ccc([N+](=O)[O-])o1 | 128 (≈ 406 µM) | 256 (≈ 812 µM) | 32 (≈ 102 µM) | 0.5 (≈ 1.59 µM) | 12 (≈ 38.1 µM) | 0.06 (≈ 0.19 µM) | 2 (≈ 6.34 µM) | 0.5 (≈ 1.59 µM) | 32 (≈ 102 µM) | 0.5 (≈ 1.59 µM) | 2 (≈ 6.34 µM) | 
Cc1c(CC(=O)N2CCC[C@H]2C(=O)O)c(=O)oc2c(C)c3occ(-c4ccc(F)cc4)c3cc12 | > 256 | > 256 | > 256 | 0.6 (≈ 1.29 µM) | > 256 | > 64 | 0.6 (≈ 1.29 µM) | 1.25 (≈ 2.7 µM) | > 256 | 1 (≈ 2.16 µM) | 0.6 (≈ 1.29 µM) | 
O=C(Nc1nnc(-c2cccc(Br)c2)o1)c1ccc(F)cc1 | > 256 | > 256 | > 256 | 1.5 (≈ 4.14 µM) | > 256 | 0.5 (≈ 1.38 µM) | 1.5 (≈ 4.14 µM) | 1.5 (≈ 4.14 µM) | > 256 | 0.5 (≈ 1.38 µM) | 3 (≈ 8.28 µM) | 
CCOc1ccc2nc(NC(=O)c3ccc([N+](=O)[O-])o3)sc2c1 | 128 (≈ 384 µM) | 256 (≈ 768 µM) | 32 (≈ 96 µM) | 16 (≈ 48 µM) | 12 (≈ 36 µM) | 0.06 (≈ 0.18 µM) | 16 (≈ 48 µM) | 4 (≈ 12 µM) | 32 (≈ 96 µM) | 0.5 (≈ 1.5 µM) | 2 (≈ 6 µM) | 
CCCc1ccc(C)c(Oc2ccc(Cl)cc2NC(=O)c2cc(Cl)cc(Br)c2O)c1 | 16 (≈ 31.4 µM) | 8 (≈ 15.7 µM) | 16 (≈ 31.4 µM) | 0.06 (≈ 0.118 µM) | 16 (≈ 31.4 µM) | < 0.03 | 0.06 (≈ 0.118 µM) | 0.125 (≈ 0.245 µM) | 16 (≈ 31.4 µM) | 0.5 (≈ 0.982 µM) | 0.25 (≈ 0.491 µM) | 
CCCc1cc(O)nc(N2NC(C)=CC2NC(=O)c2ccccc2Cl)n1 (stereo not drawn) | > 256 | > 256 | > 256 | 1 (≈ 2.67 µM) | > 256 | 0.25 (≈ 0.669 µM) | 2 (≈ 5.35 µM) | 0.5 (≈ 1.34 µM) | > 256 | 0.25 (≈ 0.669 µM) | 1 (≈ 2.67 µM) | 
